Measured values as given in ChEMBL document CHEMBL3102784, “Salicylanilide diethyl phosphates: synthesis, antimicrobial activity and cytotoxicity” (Bioorg Med Chem, 2014).
Values after ≈ are worked out from the molar mass of the structure shown. Active and inactive are the calls of the source. No cut-off for these calls is given here.

Key:
[1] = test system: Mycobacterium kansasii; test: Antimycobacterial activity against Mycobacterium kansasii My 235/80 after 14 days; format: functional; conditions: My 235/80, 336 h
Method in brief: (§1)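 Micromethod MIC in Šula's semisynthetic medium at 37 °C. Compounds added in DMSO at 1000 down to 0.032 µmol/L. Isoniazid standard in sterile water at 0.5–250 µmol/L. Inocula: H37Rv 10^3, M. avium 10^5, M. kansasii 10^4. Read at 14 and 21 d, plus 7 d for M. kansasii.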

[2] = test system: Trichophyton mentagrophytes; test: Antifungal activity against Trichophyton mentagrophytes 445 after 120 hrs by broth microdilution method; format: functional; conditions: Trichophyton mentagrophytes, 445, 120 h
Method in brief: (§2)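 Filamentous dermatophyte tested by broth microdilution in RPMI 1640 with glutamine, fluconazole as reference. Value expressed as IC50 relative to growth control. Read at 72 and 120 h.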

[3] = test system: Mycobacterium kansasii; test: Antimycobacterial activity against Mycobacterium kansasii 6509/96 after 21 days; format: functional; conditions: 6509/96, 504 h; method in brief: as §1
[4] = test system: Aspergillus fumigatus; test: Antifungal activity against Aspergillus fumigatus 231 after 48 hrs by broth microdilution method; format: functional; conditions: Aspergillus fumigatus, 231, 48 h
Method in brief: (§3)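 Broth microdilution in RPMI 1640 with glutamine, fluconazole as reference. For yeasts, MIC is ≥80% growth reduction (IC80) versus control. For filamentous fungi, the value is expressed as IC50. Readings at 24 and 48 h.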

[5] = test system: Mycobacterium tuberculosis; test: Antimycobacterial activity against Mycobacterium tuberculosis H37Rv My 331/88 after 21 days; format: functional; conditions: H37Rv My 331/88, 504 h; method in brief: as §1
[6] = test system: Pseudomonas aeruginosa; test: Antibacterial activity against Pseudomonas aeruginosa CCM 1961 at 500 micromol/L after 24 to 48 hrs by broth microdilution method; format: functional, organism-based
Method in brief: (§4)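 Broth microdilution in Mueller–Hinton broth, compounds dissolved in DMSO, tested over a dilution series from 500 downward. MIC taken as ≥95% growth reduction (IC95) versus drug-free control. Benzylpenicillin comparator. Readings at 24 and 48 h.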

[7] = test system: Aspergillus fumigatus; test: Antifungal activity against Aspergillus fumigatus 231 after 24 hrs by broth microdilution method; format: functional; conditions: Aspergillus fumigatus, 231, 24 h; method in brief: as §3
[8] = test system: HepG2; test: Cytotoxicity against human HepG2 cells after 24 hrs by CellTiter assay; format: cell-based; conditions: HepG2, 24 h
Method in brief: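 HepG2 cells (passage 27–33) in MEM with 10% FBS, L-glutamine and NEAA, seeded at 1×10^4 per well. Treated next day with compounds at 0.1–100 µM (or 0.1–25 µmol/L), triplicates, <1% DMSO, for 24 h at 37 °C, 5% CO2. MTS reagent added for 2 h, absorbance read at 490 nm. IC50 taken against untreated (100%) and 10% DMSO (0%) controls.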

[9] = test system: Trichophyton mentagrophytes; test: Antifungal activity against Trichophyton mentagrophytes 445 after 72 hrs by broth microdilution method; format: functional; conditions: Trichophyton mentagrophytes, 445, 72 h; method in brief: as §2
[10] = test system: Mycobacterium kansasii; test: Antimycobacterial activity against Mycobacterium kansasii 6509/96 after 14 days; format: functional; conditions: 6509/96, 336 h; method in brief: as §1
[11] = test system: Mycobacterium kansasii; test: Antimycobacterial activity against Mycobacterium kansasii 6509/96 after 7 days; format: functional; conditions: 6509/96, 168 h; method in brief: as §1
[12] = test system: Lichtheimia corymbifera; test: Antifungal activity against Absidia corymbifera 272 after 24 hrs by broth microdilution method; format: functional; conditions: Lichtheimia corymbifera, 272, 24 h; method in brief: as §3
[13] = test system: Nakaseomyces glabratus; test: Antifungal activity against Candida glabrata 20/I at 500 micromol/L after 24 to 48 hrs by broth microdilution method; format: functional, organism-based; method in brief: as §3
[14] = test system: Klebsiella pneumoniae; test: Antibacterial activity against Klebsiella pneumoniae D 11750/08 at 500 micromol/L after 24 to 48 hrs by broth microdilution method; format: functional, organism-based; method in brief: as §4
[15] = test system: Enterococcus sp.; test: Antibacterial activity against Enterococcus sp. J 14365/08 at 500 micromol/L after 24 to 48 hrs by broth microdilution method; format: functional, organism-based; method in brief: as §4
[16] = test system: Staphylococcus aureus; test: Antibacterial activity against methicillin-resistant Staphylococcus aureus H 5996/08 after 24 hrs by broth microdilution method; format: functional; conditions: H 5996/08, 24 h; method in brief: as §4
[17] = test system: Trichosporon asahii; test: Antifungal activity against Trichosporon asahii 1188 after 24 hrs by broth microdilution method; format: functional; conditions: Trichosporon asahii, 1188, 24 h; method in brief: as §3
[18] = test system: Mycobacterium kansasii; test: Antimycobacterial activity against Mycobacterium kansasii My 235/80 after 7 days; format: functional; conditions: My 235/80, 168 h; method in brief: as §1
[19] = test system: Lichtheimia corymbifera; test: Antifungal activity against Absidia corymbifera 272 after 48 hrs by broth microdilution method; format: functional; conditions: Lichtheimia corymbifera, 272, 48 h; method in brief: as §3
[20] = test system: Mycobacterium avium; test: Antimycobacterial activity against isoniazid, rifampicin, ethambutol and ofloxacin-resistant Mycobacterium avium My 330/88 after 21 days; format: functional; conditions: My 330/88, 504 h; method in brief: as §1
[21] = test system: Staphylococcus aureus; test: Antibacterial activity against methicillin-resistant Staphylococcus aureus H 5996/08 after 48 hrs by broth microdilution method; format: functional; conditions: H 5996/08, 48 h; method in brief: as §4
[22] = test system: Mycobacterium tuberculosis; test: Antimycobacterial activity against Mycobacterium tuberculosis H37Rv My 331/88 after 14 days; format: functional; conditions: H37Rv My 331/88, 336 h; method in brief: as §1
[23] = test system: Candida albicans; test: Antifungal activity against Candida albicans ATCC 44859 after 48 hrs by broth microdilution method; format: functional; conditions: ATCC 44859, 48 h; method in brief: as §3
[24] = test system: Staphylococcus epidermidis; test: Antibacterial activity against Staphylococcus epidermidis H 6966/08 after 24 hrs by broth microdilution method; format: functional; conditions: H 6966/08, 24 h; method in brief: as §4
[25] = test system: Escherichia coli; test: Antibacterial activity against Escherichia coli CCM 4517 at 500 micromol/L after 24 to 48 hrs by broth microdilution method; format: functional, organism-based; method in brief: as §4
[26] = test system: Candida tropicalis; test: Antifungal activity against Candida tropicalis 156 at 500 micromol/L after 24 to 48 hrs by broth microdilution method; format: functional, organism-based; method in brief: as §3
[27] = test system: Mycobacterium avium; test: Antimycobacterial activity against isoniazid, rifampicin, ethambutol and ofloxacin-resistant Mycobacterium avium My 330/88 after 14 days; format: functional; conditions: My 330/88, 336 h; method in brief: as §1
[28] = test system: Pichia kudriavzevii; test: Antifungal activity against Candida krusei E28 after 48 hrs by broth microdilution method; format: functional; conditions: E28, 48 h; method in brief: as §3
[29] = test system: Staphylococcus aureus; test: Antibacterial activity against Staphylococcus aureus CCM 4516/08 after 24 hrs by broth microdilution method; format: functional; conditions: CCM 4516/08, 24 h; method in brief: as §4
[30] = test system: Candida albicans; test: Antifungal activity against Candida albicans ATCC 44859 after 24 hrs by broth microdilution method; format: functional; conditions: ATCC 44859, 24 h; method in brief: as §3
[31] = test system: Pichia kudriavzevii; test: Antifungal activity against Candida krusei E28 after 24 hrs by broth microdilution method; format: functional; conditions: E28, 24 h; method in brief: as §3
[32] = test system: Staphylococcus aureus; test: Antibacterial activity against Staphylococcus aureus CCM 4516/08 after 48 hrs by broth microdilution method; format: functional; conditions: CCM 4516/08, 48 h; method in brief: as §4
[33] = test system: Staphylococcus epidermidis; test: Antibacterial activity against Staphylococcus epidermidis H 6966/08 after 48 hrs by broth microdilution method; format: functional; conditions: H 6966/08, 48 h; method in brief: as §4
[34] = test system: Klebsiella pneumoniae; test: Antibacterial activity against ESBL-positive Klebsiella pneumoniae J 14368/08 at 500 micromol/L after 24 to 48 hrs by broth microdilution method; format: functional, organism-based; method in brief: as §4
[35] = test system: Trichosporon asahii; test: Antifungal activity against Trichosporon asahii 1188 after 48 hrs by broth microdilution method; format: functional; conditions: Trichosporon asahii, 1188, 48 h; method in brief: as §3
[36] = test system: Mycobacterium kansasii; test: Antimycobacterial activity against Mycobacterium kansasii My 235/80 after 21 days; format: functional; conditions: My 235/80, 504 h; method in brief: as §1

SMILES: CCOP(=O)(OCC)Oc1cc(Cl)ccc1C(=O)Nc1ccc(F)cc1
- MIC [1]: 16 µM (≈ 6.43 µg/mL)
- MIC50 [2]: 500 µM (≈ 201 µg/mL)
- MIC [3]: 32 µM (≈ 12.9 µg/mL)
- MIC50 [4]: > 500 µM
- MIC [5]: 16 µM (≈ 6.43 µg/mL)
- Activity [6]: inactive
- MIC50 [7]: > 500 µM
- IC50 [8]: 33.8 µM
- MIC50 [9]: 500 µM (≈ 201 µg/mL)
- MIC [10]: 32 µM (≈ 12.9 µg/mL)
- MIC [11]: 16 µM (≈ 6.43 µg/mL)
- MIC50 [12]: > 500 µM
- Activity [13]: inactive
- Activity [14]: inactive
- Activity [15]: inactive
- MIC95 [16]: > 500 µM
- MIC80 [17]: > 500 µM
- MIC [18]: 16 µM (≈ 6.43 µg/mL)
- MIC50 [19]: > 500 µM
- MIC [20]: 32 µM (≈ 12.9 µg/mL)
- MIC95 [21]: > 500 µM
- MIC [22]: 16 µM (≈ 6.43 µg/mL)
- MIC80 [23]: > 500 µM
- MIC95 [24]: > 500 µM
- Activity [25]: inactive
- Activity [26]: inactive
- MIC [27]: 32 µM (≈ 12.9 µg/mL)
- MIC80 [28]: > 500 µM
- MIC95 [29]: 250 µM (≈ 100 µg/mL)
- MIC80 [30]: > 500 µM
- MIC80 [31]: > 500 µM
- MIC95 [32]: 500 µM (≈ 201 µg/mL)
- MIC95 [33]: > 500 µM
- Activity [34]: inactive
- MIC80 [35]: > 500 µM
- MIC [36]: 16 µM (≈ 6.43 µg/mL)
